The source of these data is ChEMBL document CHEMBL4680128, “Synthesis of a novel and potent small-molecule antagonist of PAC1 receptor for the treatment of neuropathic pain” (Eur J Med Chem, 2020).

What is called IC50 is the midpoint of a concentration-inhibition curve.

Series [1] can be described thus: Effect on nociception on contralateral paw in ddy mouse model of spinal nerve ligation-induced neuropathic pain at 100 pmol, it administered as single dose measured up to 24 hrs. In kind it is ADME. As to conditions: in vivo, icv_or_intrathecal.
For series [2], the system named is Mus musculus. Description: Antiallodynic activity in ddy mouse model of spinal nerve ligation-induced neuropathic pain assessed as […] at 100 pmol, it administered as single dose measured up to 24 hrs. It is filed as functional, organism-based. To be noted: time hrs <=24.
Series [3] is filed under the species Mus musculus. Description: Antiallodynic activity in PACAP-induced mechanical allodynia ddy mouse model assessed as increase in ipsilateral paw withdrawal threshold at 100 pmol, it. It is filed as functional, organism-based. In a few lines:
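Male ddY mice, 6 weeks old at start. Agent 100 pmol co-injected i.t. with PACAP 100 pmol in 5 µl by lumbar (L5/L6) puncture; diluted in PBS or ACSF. Hind-paw 50% withdrawal threshold measured with von Frey hairs by the up-down method. n = 6, compared with vehicle.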

Series [4] has as its target T1, Pituitary adenylate cyclase-activating polypeptide type I receptor (Homo sapiens, UniProt P41586). Description: Antagonist activity at PAC1 receptor (unknown origin) expressed in CHO cells assessed as inhibition of PACAP-induced inhibition of CREB phosphorylation at 1 nM preincubated for 30 mins followed by PACAP stimulation and measured after 30 mins by Western blot analysis relative to control; values are per cent of control. As to conditions: time 60.0 min. (Immunoblotting shows a protein as a band on a membrane.)
Target sequence in this assay (P41586 21-468 limits assumed): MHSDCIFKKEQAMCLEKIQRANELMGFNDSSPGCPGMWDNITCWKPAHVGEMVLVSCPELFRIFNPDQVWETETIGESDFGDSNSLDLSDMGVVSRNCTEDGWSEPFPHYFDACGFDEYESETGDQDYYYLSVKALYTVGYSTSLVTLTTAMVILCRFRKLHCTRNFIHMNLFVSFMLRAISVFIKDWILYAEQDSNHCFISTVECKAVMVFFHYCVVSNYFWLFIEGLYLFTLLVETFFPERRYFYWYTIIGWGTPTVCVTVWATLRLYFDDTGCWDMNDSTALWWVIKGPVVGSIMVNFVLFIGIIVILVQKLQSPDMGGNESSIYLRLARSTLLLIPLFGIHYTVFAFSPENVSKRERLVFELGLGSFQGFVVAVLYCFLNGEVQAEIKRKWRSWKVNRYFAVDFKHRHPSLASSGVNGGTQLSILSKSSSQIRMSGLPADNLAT

Series [5] has as its target T1, Pituitary adenylate cyclase-activating polypeptide type I receptor. Description: Antagonist activity at PAC1 receptor (unknown origin) expressed in CHO cells assessed as inhibition of PACAP-induced inhibition of CREB phosphorylation preincubated for 30 mins followed by PACAP stimulation and measured after 30 mins by Western blot analysis. It is filed as cell-based. To be noted: for inhibition: filed as antagonist, time 60.0 min. In a few lines:
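PAC1/CHO cells seeded at 1×10^5 cells/well and grown 48 h, then pretreated 30 min with agent over 10 pM to 10 nM (vehicle 0.1% DMSO). Stimulated with PACAP 1 nM for 30 min. Western blot of 20 µg lysate for phospho-CREB (Ser133) and total CREB, with pCREB normalised to total CREB. IC50 taken from the dose series. n = 3-5.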

The nature of series [6]: Effect on nociception on contralateral paw in ddy mouse model of spinal nerve ligation-induced neuropathic pain at 30 mg/kg, po administered as single dose measured up to 24 hrs. As to conditions: in vivo. It is filed as ADME, organism-based. In a few lines:
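Spinal nerve ligation performed in male ddY mice. On day 14 after SNL, a single oral dose of 30 mg/kg given. Ipsilateral and contralateral hind-paw 50% gram thresholds measured by von Frey up-down method at serial times after dosing. n = 6 per group, compared with vehicle.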

The structures appear in SMILES notation. The source made the active and inactive calls.

Take `O=C(NCCc1c[nH]cn1)C1CC(=O)N(c2n[nH]c3ccccc23)C1` (centres undefined): the Activity result in series [1] and in series [6] was “Non-Toxic” each time. For the same compound, the result with Mus musculus [2] and in the series listed under Mus musculus [3] was Active. The residual activity in series [4] came to 30.6%. Also, the 50% inhibitory concentration (IC50) in series [5] amounted to 0.182 nM. Besides, the inhibition entry in series [5] was “Dose-dependent effect”.

With `O=C(NCCc1c[nH]cn1)C1CC(=O)N(c2n[nH]c3c(Cl)cccc23)C1` (centres undefined), the Activity result in series [1] and in series [6] was “Non-Toxic” throughout. Moreover, the outcome with Mus musculus [2] and in the series listed under Mus musculus [3] was Active. For the same compound, the residual activity in series [4] was 11.9%. In addition, the IC50 in series [5] is < 0.01 nM. Besides, the inhibition result in series [5] is “Dose-dependent effect”.
